Reference: ChEMBL document CHEMBL2417545, “6-methoxy-7-benzofuranoxy and 6-methoxy-7-indolyloxy analogues of 2-[2-(2,6-Dimethoxyphenoxy)ethyl]aminomethyl-1,4-benzodioxane (WB4101):1 discovery of a potent and selective α1D-adrenoceptor antagonist” (J Med Chem, 2013)
pKi: −log10 of the molar value.

Key:
Rattus norvegicus [1] = organism: Rattus norvegicus; test: Selectivity ratio of Ki for alpha-1D adrenoreceptor in Sprague-Dawley rat thoracic aorta to Ki for alpha-1A adrenoreceptor in Sprague-Dawley rat prostatic vas deferens; assay type: tissue-based
Cavia porcellus = organism: Cavia porcellus; test: Inverse agonist activity at alpha-1 receptor in guinea pig thoracic aorta assessed as inhibition of calcium-induced increase in resting tension at 10 nM relative to control; assay type: tissue-based
Procedure, shortened: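 Guinea pig thoracic aortic strips in Krebs at 37 °C, equilibrated 1 h at 1 g tension, then given (−)-noradrenaline 1 μM. Internal Ca²⁺ stores were depleted by repeated agonist in Ca²⁺-free Krebs with 0.1 mM EDTA. After 30 min with antagonist at 10 nM, 1.8 mM Ca²⁺ was added. Read-out: % decrease of Ca²⁺-induced increase in resting tension versus no-agent reference.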

[2] = molecular target: T1, Alpha-1A adrenergic receptor (Homo sapiens, UniProt P35348); test: Displacement of [3H]prazosin from human alpha-1A adrenoreceptor expressed in CHO cells after 30 mins; assay type: cell-based
T1 sequence (P35348 whole entry): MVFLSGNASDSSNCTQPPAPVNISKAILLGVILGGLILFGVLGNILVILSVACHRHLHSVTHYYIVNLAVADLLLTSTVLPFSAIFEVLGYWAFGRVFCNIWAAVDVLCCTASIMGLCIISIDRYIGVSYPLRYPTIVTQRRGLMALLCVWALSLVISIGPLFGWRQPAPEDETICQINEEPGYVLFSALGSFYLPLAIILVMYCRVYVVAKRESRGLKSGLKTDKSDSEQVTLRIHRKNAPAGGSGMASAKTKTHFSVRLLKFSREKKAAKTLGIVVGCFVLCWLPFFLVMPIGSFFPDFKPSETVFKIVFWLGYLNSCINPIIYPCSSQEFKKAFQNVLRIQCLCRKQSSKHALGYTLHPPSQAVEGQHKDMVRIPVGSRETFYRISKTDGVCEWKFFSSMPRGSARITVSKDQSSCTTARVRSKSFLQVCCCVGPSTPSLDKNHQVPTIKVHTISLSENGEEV
Procedure, shortened: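 Membranes from CHO cells expressing each α₁-AR subtype, incubated 30 min at 25 °C in 50 mM Tris HCl pH 7.7 with 10 μM pargyline and 0.1% ascorbic acid, plus 0.5 nM [³H]prazosin and varying test compound concentrations. Nonspecific binding was defined with 1 μM prazosin.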

[3] = molecular target: T2, 5-hydroxytryptamine receptor 1A (Rattus norvegicus, UniProt P19327); test: Displacement of [3H]-8-OHDPAT from 5-HT1A receptor in rat hippocampal membranes after 30 mins; assay type: cell membranes, Hippocampus, Membrane
T2 sequence (P19327 whole entry): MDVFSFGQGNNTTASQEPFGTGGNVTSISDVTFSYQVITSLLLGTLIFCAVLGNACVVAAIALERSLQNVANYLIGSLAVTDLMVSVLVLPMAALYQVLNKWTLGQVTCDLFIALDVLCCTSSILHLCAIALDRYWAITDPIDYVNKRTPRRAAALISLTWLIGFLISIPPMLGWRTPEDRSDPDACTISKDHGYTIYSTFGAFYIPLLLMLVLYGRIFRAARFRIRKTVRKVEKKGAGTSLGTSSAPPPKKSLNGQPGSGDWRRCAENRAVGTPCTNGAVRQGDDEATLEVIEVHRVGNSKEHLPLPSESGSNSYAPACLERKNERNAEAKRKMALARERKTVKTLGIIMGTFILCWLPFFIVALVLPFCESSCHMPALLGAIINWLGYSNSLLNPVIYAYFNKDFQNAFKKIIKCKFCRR

Rattus norvegicus [4] = organism: Rattus norvegicus; test: Selectivity ratio of Ki for alpha-1D adrenoreceptor in Sprague-Dawley rat thoracic aorta to Ki for alpha-1B adrenoreceptor in Sprague-Dawley rat spleen; assay type: tissue-based
Rattus norvegicus [5] = organism: Rattus norvegicus; test: Selectivity ratio of Ki for alpha-1D adrenoreceptor in Sprague-Dawley rat thoracic aorta to Ki for alpha-1A adrenoreceptor in Sprague-Dawley rat prostate; assay type: tissue-based

Row | Structure (SMILES) | Ratio Ki (Rattus norvegicus [1]) | inhibition (Cavia porcellus) | pKi [2] | pKi [3] | Ratio Ki (Rattus norvegicus [4]) | Ratio Ki (Rattus norvegicus [5])
1 | COc1ccc2ccoc2c1OCCNC[C@H]1COc2ccccc2O1.Cl | 6 | 0% | 9.31 | 8.59 | 2 | –
2 | COc1ccc2cc[nH]c2c1OCCNC[C@H]1COc2ccccc2O1 | – | 25% | 6.75 | 6.47 | – | –
3 | COc1ccc2c(c1OCCNC[C@H]1COc3ccccc3O1)OCC2.Cl | 129 | 0% | 8.70 | 7.33 | 12 | 50
4 | COc1ccc2c(c1OCCNC[C@H]1COc3ccccc3O1)NCC2.Cl.Cl | – | 100% | 8.42 | 6.96 | – | –
